From PubChem BioAssay
Hits are enriched below; roughly 2.2% of the tested compounds scored in any of these assays.
DYRK1A inh: rat Dyrk1A kinase inhibitors, primary screen, biochemical, single point, plate reader. inhibition, % at 12.5 µM. 310,000 compounds, 0.43% hits. AID 504441, 2011. ADP-Glo luminescence, NFATc1 peptide. Dual specificity tyrosine-phosphorylation-regulated kinase 1A (Rattus norvegicus), Q63470; in the data active means inhibition above about 50%;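 further: plate controls were vehicle with enzyme for no effect and no enzyme for full effect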
Rtt109 Vps75: inhibitors of C. albicans Rtt109/Vps75 HAT, primary screen, biochemical, ThioGlo CoA-SH fluorescence, plate reader; Histone acetyltransferase RTT109 (Candida albicans (strain SC5314 / ATCC MYA-2876)), …; purified Rtt109/Vps75, 4 h; inhibition, % at 34.9 µM; 330,000 compounds, 0.16% hits;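 active means inhibition of at least 50% in every replicate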
Target sequence (Q5AAJ8 whole entry, looked up): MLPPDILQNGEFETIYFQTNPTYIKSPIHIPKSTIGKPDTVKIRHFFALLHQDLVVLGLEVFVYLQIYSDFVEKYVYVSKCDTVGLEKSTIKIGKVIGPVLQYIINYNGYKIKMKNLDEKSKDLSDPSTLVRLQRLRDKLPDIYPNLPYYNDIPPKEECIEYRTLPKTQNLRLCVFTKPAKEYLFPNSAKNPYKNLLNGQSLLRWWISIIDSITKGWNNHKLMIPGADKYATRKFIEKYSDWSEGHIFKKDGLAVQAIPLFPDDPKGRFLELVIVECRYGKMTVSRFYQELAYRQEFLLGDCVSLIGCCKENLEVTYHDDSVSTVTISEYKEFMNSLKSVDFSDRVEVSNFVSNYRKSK
CDK5 inh: inhibitors of human CDK5/p35 kinase, primary screen, biochemical, single concentration; AID 488839, 2010; 330,000 compounds, 0.01% hits; inhibition, % at 10 µM; Recombinant CDK5/p35, ADP-Glo luminescence, 60 min;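 active means highest replicate inhibition of at least 50% and at least 75% of replicates reaching 50%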;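 further: plate controls were DMSO neutral control for no effect and GW8510 at 10 µM for full effect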
CAL PDZ FP-1: CAL PDZ peptide-binding inhibitors, primary screen, biochemical, fluorescence polarization, Cer-tagged CAL PDZ, HTS; Golgi-associated PDZ and coiled-coil motif-containing protein (Homo sapiens), Q9HD26; purified CAL PDZ, TMR-peptide fluorescence polarization, 1 h; inhibition, % at 20 µM; 330,000 compounds, 0.02% hits; AID 504414, 2011;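 active means highest replicate inhibition of at least 40%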;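 further: plate controls were DMSO neutral control wells for no effect and unlabeled competitor peptide control wells for full effect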
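Control set: unlabelled peptide and DMSO controls / Material: purified CerCALP PDZ construct / Timing: 1 h incubation at room temperature before polarization reading / Doses: 20 µM, one dose / Detection: fluorescence polarization (mP)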
CAL PDZ FP-2: untagged CAL PDZ binding inhibitors, primary screen, biochemical, fluorescence polarization, HTS | AID 602252, 2012 | purified CAL PDZ, TMR-peptide fluorescence polarization, 1 h | 300,000 compounds, 0.92% hits | inhibition, % at 24.9 µM;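 active means mean inhibition of at least 30% with at least half of replicates also reaching 30%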;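 further: 0% = DMSO neutral control and 100% = excess unlabeled competitor peptide PRC23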
dFosB act-1: activators of delta FosB homodimer, primary screen, biochemical, fluorescence polarization, TAMRA-CDK5 oligo, single point. purified delta FosB; percent of positive-control signal above neutral wells. AID 493131, 2011. 340,000 compounds, 0.99% hits. activation, % at 25 µM;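 active means mean activation above about 17%, with every replicate also reaching it, limit read from the data, passing the limit was not always enough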
dFosB act-2: activators of mouse delta FosB DNA binding, confirmation, biochemical, fluorescence polarization, TAMRA-CDK5 oligo, cherry-picked samples | 2,400 tested, under 10 active | shares compounds with dFosB act-1 | purified delta FosB; normalised: neutral wells 0, positive control 100 | activation, % at 24.9 µM;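 active means highest replicate activation at or above 34% and every replicate reaching that threshold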;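 further: higher polarization means more probe DNA bound by delta FosB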
Numbers without * were called inactive.

`COc1cccc(CNC(=O)C2CCC(CNc3nc(=S)[nH]c4ccccc34)CC2)c1` (stereo not given) gave DYRK1A inh -1.2, Rtt109 Vps75 -8.7, CDK5 inh 2.1, CAL PDZ FP-1 -0.3, CAL PDZ FP-2 0.1, dFosB act-1 37.5* and dFosB act-2 2.1.
Screening NC(=O)CC(NC(=O)c1ccc(Br)cc1)c1ccc(NC2CCCCC2)c([N+](=O)[O-])c1 (stereo not given) returned DYRK1A inh 9.6, Rtt109 Vps75 -8.7, CDK5 inh 1.0, CAL PDZ FP-1 0.7, CAL PDZ FP-2 1.4, dFosB act-1 42.3* and dFosB act-2 7.9.
For O=C(CSc1nc(C2CC2)nc2ccccc12)Nc1ccccc1N1CCOCC1 the results were DYRK1A inh -1.7, Rtt109 Vps75 0.9, CDK5 inh 0.6, CAL PDZ FP-1 -22.7, CAL PDZ FP-2 0.7 and dFosB act-1 -9.2.
CCCN=C(C)C1=C(O)c2ccccc2C1=O was read as DYRK1A inh -18.8, CDK5 inh -0.2, CAL PDZ FP-1 -1.4, CAL PDZ FP-2 1.5 and dFosB act-1 -11.9.
Screening O=C1C2CCCN2C(c2ccc(F)cc2)N1c1ccc(Cl)cc1 (stereo not given) returned DYRK1A inh 8.3, Rtt109 Vps75 4.4, CDK5 inh 1.7, CAL PDZ FP-1 -1.3, CAL PDZ FP-2 -0.1 and dFosB act-1 3.3.
For Cc1nn(Cc2ccc(Cl)cc2)c(C)c1NC(=O)Cn1nc([N+](=O)[O-])c(Cl)c1C the results were DYRK1A inh -9.2, Rtt109 Vps75 -2.3, CDK5 inh -1.3, CAL PDZ FP-1 -4.5, dFosB act-1 20.2* and dFosB act-2 8.5.
For CC(C)(C)OC(=O)NCc1ccc(NC(=O)c2nc[nH]c2C(=O)NCCNC(=O)c2[nH]cnc2C(=O)Nc2ccc(CNC(=O)OC(C)(C)C)cc2)cc1 the results were DYRK1A inh 1.8, Rtt109 Vps75 -3.6, CDK5 inh 0.2, CAL PDZ FP-1 -0.6, CAL PDZ FP-2 -4.5, dFosB act-1 40.4* and dFosB act-2 2.1.
`Cc1cc(NC(=O)CSc2nc3c(c(=O)n2-c2ccc(Br)cc2)SCC3)no1` gave DYRK1A inh 1.5, Rtt109 Vps75 -1.5, CDK5 inh -0.4, CAL PDZ FP-1 -1.2, CAL PDZ FP-2 -4.2, dFosB act-1 42.0* and dFosB act-2 5.5.
`Cc1c(/C=N/n2cnnc2)c2ccccc2n1CCOc1ccc(Cl)cc1` gave DYRK1A inh 2.5, Rtt109 Vps75 -5.0, CDK5 inh 1.6, CAL PDZ FP-1 -1.5 and dFosB act-1 5.5.
Screening COc1ccc(N(CC(=O)NC2CCCCCC2)S(=O)(=O)c2ccc(C)cc2)cc1OC returned DYRK1A inh 3.9, Rtt109 Vps75 -3.0, CDK5 inh -2.1, CAL PDZ FP-1 -1.2, CAL PDZ FP-2 -3.3, dFosB act-1 26.8* and dFosB act-2 -0.9.
Cc1cccn2c(=O)c(/C=N/O)c(Nc3ccccc3F)nc12 was read as DYRK1A inh -3.8, Rtt109 Vps75 -5.5, CDK5 inh 2.6, CAL PDZ FP-1 -1.1, CAL PDZ FP-2 -4.6, dFosB act-1 20.0* and dFosB act-2 0.6.
COc1ccc(-n2ccc(=O)c(C(=O)O)n2)cc1 was read as DYRK1A inh -0.7, Rtt109 Vps75 -15.6, CDK5 inh 0.0, CAL PDZ FP-1 0.7, CAL PDZ FP-2 -1.9 and dFosB act-1 9.0.
`COc1cc(-n2c(=O)c3ccccc3n(Cc3cccc(C)c3)c2=O)cc(OC)c1OC` gave DYRK1A inh -8.0, Rtt109 Vps75 -5.6, CDK5 inh 0.4, CAL PDZ FP-1 1.0, CAL PDZ FP-2 0.2, dFosB act-1 53.2* and dFosB act-2 4.5.
For CCN(CC)S(=O)(=O)c1ccc(-c2nnc(SCC(=O)Nc3ccc(OC)c(OC)c3)o2)cc1 the results were DYRK1A inh -4.6, CDK5 inh -0.1, CAL PDZ FP-1 -1.1, CAL PDZ FP-2 4.0 and dFosB act-1 inconclusive.
`O=C(CCC(=O)Nc1ccccc1Cl)NN=C1CCCC1` gave DYRK1A inh -0.8, Rtt109 Vps75 1.7, CDK5 inh -2.3, CAL PDZ FP-1 -2.7, CAL PDZ FP-2 -5.2 and dFosB act-1 5.1.
`Cc1ccc(CNC(=O)C2CCC(CNc3nc(=S)[nH]c4ccccc34)CC2)cc1` (stereo not given) gave DYRK1A inh -1.6, Rtt109 Vps75 -1.1, CDK5 inh -7.2, CAL PDZ FP-1 -0.6 and dFosB act-1 inconclusive.
For Cc1ccc(C)c(NC(=O)C(OC(=O)c2ccc(CO)cc2)c2ccccc2)c1 (stereo not given) the results were DYRK1A inh -3.6, Rtt109 Vps75 -3.2, CDK5 inh 1.2, CAL PDZ FP-1 0.6, CAL PDZ FP-2 -0.5, dFosB act-1 34.9* and dFosB act-2 2.9.
`CCOC(=O)c1c(NC(=O)Cn2nc(C(=O)O)c3ccccc3c2=O)sc2c1CCC(C)C2` (stereo not given) gave DYRK1A inh -6.8, Rtt109 Vps75 3.9, CDK5 inh -3.0, CAL PDZ FP-1 0.5, CAL PDZ FP-2 -1.5 and dFosB act-1 -7.9.
Screening O=c1c(Cl)c(O)ccn1C1OC(CO)C(O)C1O (stereo not given) returned DYRK1A inh -1.3, Rtt109 Vps75 1.6, CDK5 inh -1.7, CAL PDZ FP-1 -0.4, CAL PDZ FP-2 1.8 and dFosB act-1 -2.9.
Screening COc1ccc(-c2csc(NC(=O)C3CCN(c4ncnc5sc(C)c(C)c45)CC3)n2)cc1OC returned DYRK1A inh 18.2, Rtt109 Vps75 10.5, CDK5 inh -1.1, CAL PDZ FP-1 -1.7, CAL PDZ FP-2 -21.3, dFosB act-1 25.9* and dFosB act-2 -1.9.
CCc1nnc(NC(=O)CSc2nc3cc(OC)ccc3cc2C)s1 was read as DYRK1A inh -1.0, Rtt109 Vps75 -1.2, CDK5 inh -10.1, CAL PDZ FP-1 0.4, CAL PDZ FP-2 -5.0 and dFosB act-1 -8.7.
For COc1ccc(N2C(=NC(=O)CC3CCCCC3)SC3CS(=O)(=O)CC32)cc1 (stereo not given) the results were Rtt109 Vps75 -2.1, CAL PDZ FP-1 -1.9, CAL PDZ FP-2 -2.0 and dFosB act-1 -8.2.
